We go through 2 compounds from ChEMBL document CHEMBL1140994, “Ranking the selectivity of PubChem screening hits by activity-based protein profiling: MMP13 as a case study” (Bioorg Med Chem, 2009).

The source made the active and inactive calls. The calls are words filed in the database; no cut-off is given here.

The assay concerns the target T1, Disintegrin and metalloproteinase domain-containing protein 8 (Homo sapiens) (UniProt P78325).
T1 sequence (whole entry): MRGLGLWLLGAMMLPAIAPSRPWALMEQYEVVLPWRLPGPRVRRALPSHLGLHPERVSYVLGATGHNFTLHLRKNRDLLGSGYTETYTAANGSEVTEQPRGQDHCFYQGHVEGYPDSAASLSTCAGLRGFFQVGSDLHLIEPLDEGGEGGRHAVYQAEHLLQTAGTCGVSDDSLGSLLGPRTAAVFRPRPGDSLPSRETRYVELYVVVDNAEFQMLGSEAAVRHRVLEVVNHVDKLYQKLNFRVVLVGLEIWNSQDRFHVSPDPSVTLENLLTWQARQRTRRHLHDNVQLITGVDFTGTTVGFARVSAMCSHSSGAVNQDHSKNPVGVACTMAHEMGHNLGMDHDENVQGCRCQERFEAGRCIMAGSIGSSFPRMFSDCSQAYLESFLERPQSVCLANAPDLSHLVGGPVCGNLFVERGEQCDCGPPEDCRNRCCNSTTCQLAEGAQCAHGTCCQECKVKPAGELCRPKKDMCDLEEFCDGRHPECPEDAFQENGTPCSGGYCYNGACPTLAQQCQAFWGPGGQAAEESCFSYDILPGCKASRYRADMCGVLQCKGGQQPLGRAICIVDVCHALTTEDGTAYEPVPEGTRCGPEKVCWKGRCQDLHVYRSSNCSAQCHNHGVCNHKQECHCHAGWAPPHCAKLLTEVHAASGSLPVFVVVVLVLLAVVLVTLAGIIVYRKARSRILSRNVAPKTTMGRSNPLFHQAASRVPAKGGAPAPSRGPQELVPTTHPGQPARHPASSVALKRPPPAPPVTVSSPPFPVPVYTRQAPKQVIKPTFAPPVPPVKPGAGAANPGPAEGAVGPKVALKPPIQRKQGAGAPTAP
The assay is described as follows: Inhibition of human recombinant ADAM8 at 200 uM by HxBPyne probe-based competitive activity based protein profiling assay in presence of 5 uM HxBpane competitor. The procedure, abridged: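 Recombinant enzyme at 0.5 μM final in mouse liver soluble proteome (1 mg protein/mL in PBS). HxBPyne probe cocktail 0.5 μM total final, with inhibitor 200 μM or DMSO. Preincubated 30 min on ice, then UV 365 nm for 1 h on ice. Rhodamine-azide click chemistry, 1 h RT in dark. SDS-PAGE with in-gel fluorescence; band intensity given as % of DMSO control.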

Turning to `COc1ccc(CSc2nc(C)cc(O)n2)cc1`, the outcome was inactive.
As for `Oc1nc(SCc2ccc(Cl)cc2)nc2c1CCC2`, the entry is “inactive”.
